Data taken from publication PMC9540525 (Cancer, 2022).
Entries after “also recorded” stand apart in the source; their conditions may differ.

Test: Phase 1 study CC-90011-ST-001: safety, adverse events
Type: in vivo, human
Method in brief: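 Treated population: all patients given at least one oral dose of test compound (once weekly, 28-day cycles; expansion 60 mg). Adverse events were graded by NCI CTCAE v4.03. Dose reductions were permitted in any cycle, including cycle 1. Treatment could be interrupted for up to 4 weeks, until toxicity returned to grade ≤1 or baseline.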

[1] = dose escalation, n = 50, patients (%)
[2] = dose expansion, NEN, n = 16, patients (%)
[3] = dose expansion, R/R MZL, n = 3, patients (%)
[4] = dose expansion, n = 19, patients (%)

COc1ccc(-c2c(-c3ccc(C#N)c(F)c3)nc(N3CCC(N)CC3)n(C)c2=O)cc1F [CC‐90011]
TEAE any grade: Abdominal pain [1]: 7 (14) | TEAE any grade: Acute kidney injury [1]: 1 (2) | TEAE any grade: Anemia [1]: 14 (28) | TEAE any grade: Arthralgia [1]: 9 (18) | TEAE any grade: Back pain [1]: 7 (14) | TEAE any grade: Bone pain [1]: 1 (2) | TEAE any grade: Bronchitis [1]: 2 (4) | TEAE any grade: Constipation [1]: 11 (22) | TEAE any grade: Cough [1]: 6 (12) | TEAE any grade: Decreased appetite [1]: 10 (20) | TEAE any grade: Diarrhea [1]: 10 (20) | TEAE any grade: Dizziness [1]: 3 (6) | TEAE any grade: Dysgeusia [1]: 3 (6) | TEAE any grade: Dyspnea [1]: 5 (10) | TEAE any grade: Epistaxis [1]: 2 (4) | TEAE any grade: Fatigue/asthenia [1]: 24 (48) | TEAE any grade: Headache [1]: 5 (10) | TEAE any grade: Hepatic pain [1]: 1 (2) | TEAE any grade: Hypokalemia [1]: 5 (10) | TEAE any grade: Increased ALT [1]: 6 (12) | TEAE any grade: Increased AST [1]: 6 (12) | TEAE any grade: Lipase increased [1]: 2 (4) | TEAE any grade: Musculoskeletal pain [1]: 1 (2) | TEAE any grade: Nausea [1]: 11 (22) | TEAE any grade: Neutropenia [1]: 6 (12) | TEAE any grade: Peripheral sensory neuropathy [1]: 2 (4) | TEAE any grade: Pruritus [1]: 3 (6) | TEAE any grade: Pyrexia [1]: 10 (20) | TEAE any grade: Sciatica [1]: 1 (2) | TEAE any grade: Thrombocytopenia [1]: 23 (46) | TEAE any grade: Tumor pain [1]: 5 (10) | TEAE any grade: Vomiting [1]: 14 (28) | TEAE any grade: ≥1 event [1]: 48 (96) | TEAE grade 3/4: Abdominal pain [1]: 0 (0) | TEAE grade 3/4: Acute kidney injury [1]: 0 (0) | TEAE grade 3/4: Anemia [1]: 3 (6) | TEAE grade 3/4: Arthralgia [1]: 0 (0) | TEAE grade 3/4: Back pain [1]: 0 (0) | TEAE grade 3/4: Bone pain [1]: 1 (2) | TEAE grade 3/4: Bronchitis [1]: 0 (0) | TEAE grade 3/4: Constipation [1]: 0 (0) | TEAE grade 3/4: Cough [1]: 0 (0) | TEAE grade 3/4: Decreased appetite [1]: 1 (2) | TEAE grade 3/4: Diarrhea [1]: 1 (2) | TEAE grade 3/4: Dizziness [1]: 0 (0) | TEAE grade 3/4: Dysgeusia [1]: 0 (0) | TEAE grade 3/4: Dyspnea [1]: 0 (0) | TEAE grade 3/4: Epistaxis [1]: 0 (0) | TEAE grade 3/4: Fatigue/asthenia [1]: 1 (2) | TEAE grade 3/4: Headache [1]: 0 (0) | TEAE grade 3/4: Hepatic pain [1]: 0 (0) | TEAE grade 3/4: Hypokalemia [1]: 1 (2) | TEAE grade 3/4: Increased ALT [1]: 2 (4) | TEAE grade 3/4: Increased AST [1]: 1 (2) | TEAE grade 3/4: Lipase increased [1]: 2 (4) | TEAE grade 3/4: Musculoskeletal pain [1]: 0 (0) | TEAE grade 3/4: Nausea [1]: 0 (0) | TEAE grade 3/4: Neutropenia [1]: 4 (8) | TEAE grade 3/4: Peripheral sensory neuropathy [1]: 0 (0) | TEAE grade 3/4: Pruritus [1]: 0 (0) | TEAE grade 3/4: Pyrexia [1]: 0 (0) | TEAE grade 3/4: Sciatica [1]: 0 (0) | TEAE grade 3/4: Thrombocytopenia [1]: 12 (24) | TEAE grade 3/4: Tumor pain [1]: 1 (2) | TEAE grade 3/4: Vomiting [1]: 0 (0) | TEAE grade 3/4: ≥1 event [1]: 24 (48) | TEAE leading to treatment discontinuation (dose expansion): No patients; also recorded: none of the TEAEs | febrile neutropenia (dose expansion): no febrile neutropenia was observed | anemia leading to a dose reduction, patients (dose expansion, 19 patients): 5% | hematologic events leading to a dose interruption, patients (dose expansion, 19 patients): 47% | neutropenia leading to a dose reduction, patients (dose expansion, 19 patients): 5% | patients with at least one TEAE leading to a dose interruption (dose expansion, 19 patients): 58% | patients with at least one TEAE leading to a dose reduction (dose expansion, 19 patients): 26% | thrombocytopenia leading to a dose reduction, patients (dose expansion, 19 patients): 26% | TRAE grade 3/4: Thrombocytopenia (dose expansion, NEN cohort, n=16): 6 n (%) | TEAE any grade: Abdominal pain [2]: 0 (0) | TEAE any grade: Acute kidney injury [2]: 1 (6) | TEAE any grade: Anemia [2]: 6 (38) | TEAE any grade: Arthralgia [2]: 6 (38) | TEAE any grade: Back pain [2]: 1 (6) | TEAE any grade: Bone pain [2]: 2 (13) | TEAE any grade: Bronchitis [2]: 2 (13) | TEAE any grade: Constipation [2]: 5 (31) | TEAE any grade: Cough [2]: 3 (19) | TEAE any grade: Decreased appetite [2]: 3 (19) | TEAE any grade: Diarrhea [2]: 5 (31) | TEAE any grade: Dizziness [2]: 2 (13) | TEAE any grade: Dysgeusia [2]: 4 (25) | TEAE any grade: Dyspnea [2]: 2 (13) | TEAE any grade: Epistaxis [2]: 3 (19) | TEAE any grade: Fatigue/asthenia [2]: 9 (56) | TEAE any grade: Headache [2]: 0 (0) | TEAE any grade: Hepatic pain [2]: 2 (13) | TEAE any grade: Hypokalemia [2]: 2 (13) | TEAE any grade: Increased ALT [2]: 0 (0) | TEAE any grade: Increased AST [2]: 1 (6) | TEAE any grade: Lipase increased [2]: 2 (13) | TEAE any grade: Musculoskeletal pain [2]: 1 (6) | TEAE any grade: Nausea [2]: 5 (31) | TEAE any grade: Neutropenia [2]: 3 (19) | TEAE any grade: Peripheral sensory neuropathy [2]: 2 (13) | TEAE any grade: Pruritus [2]: 2 (13) | TEAE any grade: Pyrexia [2]: 0 (0) | TEAE any grade: Sciatica [2]: 2 (13) | TEAE any grade: Tumor pain [2]: 0 (0) | TEAE any grade: Vomiting [2]: 2 (13) | TEAE grade 3/4: Abdominal pain [2]: 0 (0) | TEAE grade 3/4: Acute kidney injury [2]: 0 (0) | TEAE grade 3/4: Anemia [2]: 1 (6) | TEAE grade 3/4: Arthralgia [2]: 0 (0) | TEAE grade 3/4: Back pain [2]: 0 (0) | TEAE grade 3/4: Bone pain [2]: 0 (0) | TEAE grade 3/4: Bronchitis [2]: 0 (0) | TEAE grade 3/4: Constipation [2]: 0 (0) | TEAE grade 3/4: Cough [2]: 0 (0) | TEAE grade 3/4: Decreased appetite [2]: 0 (0) | TEAE grade 3/4: Diarrhea [2]: 0 (0) | TEAE grade 3/4: Dizziness [2]: 0 (0) | TEAE grade 3/4: Dysgeusia [2]: 0 (0) | TEAE grade 3/4: Dyspnea [2]: 0 (0) | TEAE grade 3/4: Epistaxis [2]: 0 (0) | TEAE grade 3/4: Headache [2]: 0 (0) | TEAE grade 3/4: Hepatic pain [2]: 1 (6) | TEAE grade 3/4: Hypokalemia [2]: 0 (0) | TEAE grade 3/4: Increased ALT [2]: 0 (0) | TEAE grade 3/4: Increased AST [2]: 0 (0) | TEAE grade 3/4: Lipase increased [2]: 0 (0) | TEAE grade 3/4: Musculoskeletal pain [2]: 0 (0) | TEAE grade 3/4: Nausea [2]: 0 (0) | TEAE grade 3/4: Peripheral sensory neuropathy [2]: 0 (0) | TEAE grade 3/4: Pruritus [2]: 0 (0) | TEAE grade 3/4: Pyrexia [2]: 0 (0) | TEAE grade 3/4: Sciatica [2]: 0 (0) | TEAE grade 3/4: Tumor pain [2]: 0 (0) | TEAE grade 3/4: Vomiting [2]: 0 (0) | TEAE any grade: Abdominal pain [3]: 0 (0) | TEAE any grade: Acute kidney injury [3]: 1 (33) | TEAE any grade: Anemia [3]: 1 (33) | TEAE any grade: Arthralgia [3]: 0 (0) | TEAE any grade: Back pain [3]: 0 (0) | TEAE any grade: Bone pain [3]: 1 (33) | TEAE any grade: Bronchitis [3]: 0 (0) | TEAE any grade: Constipation [3]: 1 (33) | TEAE any grade: Cough [3]: 1 (33) | TEAE any grade: Decreased appetite [3]: 0 (0) | TEAE any grade: Diarrhea [3]: 0 (0) | TEAE any grade: Dizziness [3]: 0 (0) | TEAE any grade: Dysgeusia [3]: 0 (0) | TEAE any grade: Dyspnea [3]: 1 (33) | TEAE any grade: Epistaxis [3]: 0 (0) | TEAE any grade: Headache [3]: 0 (0) | TEAE any grade: Hepatic pain [3]: 0 (0) | TEAE any grade: Hypokalemia [3]: 0 (0) | TEAE any grade: Increased ALT [3]: 0 (0) | TEAE any grade: Increased AST [3]: 0 (0) | TEAE any grade: Lipase increased [3]: 0 (0) | TEAE any grade: Musculoskeletal pain [3]: 0 (0) | TEAE any grade: Nausea [3]: 1 (33) | TEAE any grade: Neutropenia [3]: 1 (33) | TEAE any grade: Peripheral sensory neuropathy [3]: 0 (0) | TEAE any grade: Pruritus [3]: 0 (0) | TEAE any grade: Pyrexia [3]: 0 (0) | TEAE any grade: Sciatica [3]: 0 (0) | TEAE any grade: Tumor pain [3]: 1 (33) | TEAE any grade: Vomiting [3]: 0 (0) | TEAE grade 3/4: Abdominal pain [3]: 0 (0) | TEAE grade 3/4: Acute kidney injury [3]: 0 (0) | TEAE grade 3/4: Anemia [3]: 0 (0) | TEAE grade 3/4: Arthralgia [3]: 0 (0) | TEAE grade 3/4: Back pain [3]: 0 (0) | TEAE grade 3/4: Bone pain [3]: 0 (0) | TEAE grade 3/4: Bronchitis [3]: 0 (0) | TEAE grade 3/4: Constipation [3]: 0 (0) | TEAE grade 3/4: Cough [3]: 0 (0) | TEAE grade 3/4: Decreased appetite [3]: 0 (0) | TEAE grade 3/4: Diarrhea [3]: 0 (0) | TEAE grade 3/4: Dizziness [3]: 0 (0) | TEAE grade 3/4: Dysgeusia [3]: 0 (0) | TEAE grade 3/4: Dyspnea [3]: 0 (0) | TEAE grade 3/4: Epistaxis [3]: 0 (0) | TEAE grade 3/4: Fatigue/asthenia [3]: 0 (0) | TEAE grade 3/4: Headache [3]: 0 (0) | TEAE grade 3/4: Hepatic pain [3]: 0 (0) | TEAE grade 3/4: Hypokalemia [3]: 0 (0) | TEAE grade 3/4: Increased ALT [3]: 0 (0) | TEAE grade 3/4: Increased AST [3]: 0 (0) | TEAE grade 3/4: Lipase increased [3]: 0 (0) | TEAE grade 3/4: Musculoskeletal pain [3]: 0 (0) | TEAE grade 3/4: Nausea [3]: 0 (0) | TEAE grade 3/4: Peripheral sensory neuropathy [3]: 0 (0) | TEAE grade 3/4: Pruritus [3]: 0 (0) | TEAE grade 3/4: Pyrexia [3]: 0 (0) | TEAE grade 3/4: Sciatica [3]: 0 (0) | TEAE grade 3/4: Thrombocytopenia [3]: 0 (0) | TEAE grade 3/4: Tumor pain [3]: 0 (0) | TEAE grade 3/4: Vomiting [3]: 0 (0) | TEAE any grade: ≥1 event [4]: 19 (100) | TEAE grade 3/4: ≥1 event [4]: 13 (68) | Serious TEAE: Anemia (dose expansion, n=19): 1 n (%) | Serious TEAE: Biliary tract infection (dose expansion, n=19): 1 n (%) | Serious TEAE: Chest pain (dose expansion, n=19): 1 n (%) | Serious TEAE: Fatigue (dose expansion, n=19): 1 n (%) | Serious TEAE: General health deterioration (dose expansion, n=19): 1 n (%) | Serious TEAE: Hepatic hemorrhage (dose expansion, n=19): 1 n (%) | Serious TEAE: Hepatic pain (dose expansion, n=19): 1 n (%) | Serious TEAE: Oxygen saturation decreased (dose expansion, n=19): 1 n (%) | Serious TEAE: Pulmonary hemorrhage (dose expansion, n=19): 1 n (%) | Serious TEAE: Respiratory failure (dose expansion, n=19): 1 n (%) | Serious TEAE: Thrombocytopenia (dose expansion, n=19): 1 n (%) | Serious TEAE: Upper respiratory tract infection (dose expansion, n=19): 1 n (%) | TEAE with an outcome of death (dose expansion, upper respiratory tract infection, not considered treatment-related): One patient | new safety concerns or late toxicities with longer follow-up (follow-up of approximately 5 years and >4 years of treatment): No new safety concerns or late toxicities were identified
